The source of these data is publication PMC3010304 (Bioorganic & medicinal chemistry letters, 2010).

Series [1] deals with A549 (human lung carcinoma). The series is described as follows: MTT cytotoxicity assay, A549. It counts as cell-based. The following applies: 48 h. In general terms: Formazan colour is commonly taken as a measure of viable cells.
A further series has as its system HIV-1IIIB. The following applies: HIV-1IIIB infected C8166 cell lines; cited from earlier work.
Series [2] relates to MCF-7 (human breast cancer). Nature of the series: MTT cytotoxicity assay, MCF-7. It counts as cell-based. Particulars: 48 h.
Another series relates to HIV-1NL4-3. Nature of the series: HIV-1NL4-3 replication inhibition assay in MT-4 lymphocytes. The format is cell-based. The following applies: HIV-1NL4-3 infected MT-4 cells. A digest of the protocol:
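MT-4 cells infected with HIV-1 NL4-3 variants at a multiplicity of infection of 0.01, in a microtiter-plate replication screen.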

Series [3] deals with T1, rabbit muscle glycogen phosphorylase a (RMGPa) (Oryctolagus cuniculus, UniProt P00489).
T1 sequence (P00489 1-843): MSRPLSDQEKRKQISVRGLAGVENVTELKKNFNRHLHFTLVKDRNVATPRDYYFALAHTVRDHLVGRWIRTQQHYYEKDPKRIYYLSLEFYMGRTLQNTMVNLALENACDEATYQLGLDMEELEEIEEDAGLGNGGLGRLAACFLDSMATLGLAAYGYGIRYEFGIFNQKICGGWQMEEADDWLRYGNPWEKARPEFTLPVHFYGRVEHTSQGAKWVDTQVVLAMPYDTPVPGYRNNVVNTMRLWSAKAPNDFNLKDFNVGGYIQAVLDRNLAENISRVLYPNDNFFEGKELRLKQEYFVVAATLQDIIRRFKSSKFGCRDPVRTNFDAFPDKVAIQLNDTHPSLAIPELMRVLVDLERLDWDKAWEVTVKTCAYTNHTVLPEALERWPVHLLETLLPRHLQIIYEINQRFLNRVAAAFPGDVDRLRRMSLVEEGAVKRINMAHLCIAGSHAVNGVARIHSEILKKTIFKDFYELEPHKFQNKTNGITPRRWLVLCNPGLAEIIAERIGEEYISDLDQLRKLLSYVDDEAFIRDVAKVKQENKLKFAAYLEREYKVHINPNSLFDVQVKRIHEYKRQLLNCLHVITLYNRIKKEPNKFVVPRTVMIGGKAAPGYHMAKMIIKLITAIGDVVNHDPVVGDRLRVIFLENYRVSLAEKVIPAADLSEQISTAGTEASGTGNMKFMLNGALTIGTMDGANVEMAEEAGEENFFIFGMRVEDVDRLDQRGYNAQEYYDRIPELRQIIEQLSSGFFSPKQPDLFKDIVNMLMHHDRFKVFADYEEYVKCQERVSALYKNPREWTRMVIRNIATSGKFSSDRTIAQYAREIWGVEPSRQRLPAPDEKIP
Nature of the series: Inhibition of rabbit muscle glycogen phosphorylase a. Particulars: for GP inhibitory potency relative to betulin (3): fold more potent than 3. The format is biochemical.

Series [4] has as its system PC3 (human prostate cancer). The series is described as follows: MTT cytotoxicity assay, PC3. The format is cell-based. Particulars: 48 h, means of three experiments, NA = no activity.

A value given as a limit tells only on which side of the number the result lay.

Turning to `C=C(C)[C@@H]1CC[C@]2(C(=O)O)CC[C@]3(C)[C@H](CC[C@@H]4[C@@]5(C)[C@H](C(=O)O)[C@H](O)C(C)(C)[C@@H]5CC[C@]43C)[C@@H]12` [Compound 1, Epiceanothic acid], the “decrease of cytotoxic activity against A549 compared with 12” value in series [1] was “more than 20 fold”. In the series on HIV-1IIIB, the “EC50, anti-HIV-1 replication activity” value is less than 0.064 mg/L. The “decrease of cytotoxic activity against MCF-7 compared with 12” value in series [2] is listed as “more than 20 fold”.

Consider `C=C(C)[C@@H]1CC[C@]2(C(=O)O)CC[C@]3(C)[C@H](CC[C@@H]4[C@@]5(C)[C@@H](C(=O)O)[C@H](O)C(C)(C)[C@@H]5CC[C@]43C)[C@@H]12` [Compound 2a, ceanothic acid], for which the “anti-HIV-1 activity (result in words)” value with HIV-1NL4-3 is given as “no anti-HIV-1 activity”. On the same count and under the same terms, the value for `C=C(C)[C@@H]1CC[C@]2(CO)CC[C@]3(C)[C@H](CC[C@@H]4[C@@]5(C)CC[C@H](O)C(C)(C)[C@@H]5CC[C@]43C)[C@@H]12` [Compound 3, betulin] was “did not exhibit significant antiviral activity”. Take `C=C(C)[C@@H]1CC[C@]2(COC(c3ccccc3)(c3ccccc3)c3ccccc3)CC[C@]3(C)[C@H](CC[C@@H]4[C@@](C)(CC(=O)O)[C@H](C(C)(C)C(=O)O)CC[C@]43C)[C@@H]12` [Compound 5]: the “GP inhibitory potency relative to betulin (3)” value in series [3] is given as approximately 200 fold. The “GP inhibitory potency relative to compound 6” value in series [3] (fold more potent than 6) turned out to be 14 fold. In the case of `C=C(C)[C@@H]1CC[C@]2(COC(c3ccccc3)(c3ccccc3)c3ccccc3)CC[C@]3(C)[C@H](CC[C@@H]4[C@@](C)(CC(=O)OC)[C@H](C(C)(C)C(=O)OC)CC[C@]43C)[C@@H]12` [Compound 6], the “GP inhibitory potency relative to betulin (3)” value in series [3] turned out to be 14 fold. As to `C=C(C)[C@@H]1CC[C@]2(COC(c3ccccc3)(c3ccccc3)c3ccccc3)CC[C@]3(C)[C@H](CC[C@@H]4[C@@]5(C)[C@H](C(=O)OC)[C@H](O)C(C)(C)[C@@H]5CC[C@]43C)[C@@H]12` [Compound 8], the “IC50 ±SD, cytotoxic activity, PC3” value in series [4] is “inactive”. The same measure, in the same setting: the value for `C=C(C)[C@@H]1CC[C@]2(COC(c3ccccc3)(c3ccccc3)c3ccccc3)CC[C@]3(C)[C@H](CC[C@@H]4[C@@]5(C)[C@H](C(=O)OC)[C@H](OC(C)=O)C(C)(C)[C@@H]5CC[C@]43C)[C@@H]12` [Compound 9] was “inactive”.
